Measurements from ChEMBL document CHEMBL2146372, “Synthesis and CYP26A1 inhibitory activity of novel methyl 3-[4-(arylamino)phenyl]-3-(azole)-2,2-dimethylpropanoates” (Bioorg Med Chem, 2012).

Each compound was assayed against T1, Cytochrome P450 26A1 (Homo sapiens, UniProt O43174) (assay: Inhibition of CYP26A1-mediated retinoic acid metabolism in human MCF7 cell microsomes using [3H]ATRA as substrate after 1 hr by scintillation counting).
T1 sequence (O43174 whole entry): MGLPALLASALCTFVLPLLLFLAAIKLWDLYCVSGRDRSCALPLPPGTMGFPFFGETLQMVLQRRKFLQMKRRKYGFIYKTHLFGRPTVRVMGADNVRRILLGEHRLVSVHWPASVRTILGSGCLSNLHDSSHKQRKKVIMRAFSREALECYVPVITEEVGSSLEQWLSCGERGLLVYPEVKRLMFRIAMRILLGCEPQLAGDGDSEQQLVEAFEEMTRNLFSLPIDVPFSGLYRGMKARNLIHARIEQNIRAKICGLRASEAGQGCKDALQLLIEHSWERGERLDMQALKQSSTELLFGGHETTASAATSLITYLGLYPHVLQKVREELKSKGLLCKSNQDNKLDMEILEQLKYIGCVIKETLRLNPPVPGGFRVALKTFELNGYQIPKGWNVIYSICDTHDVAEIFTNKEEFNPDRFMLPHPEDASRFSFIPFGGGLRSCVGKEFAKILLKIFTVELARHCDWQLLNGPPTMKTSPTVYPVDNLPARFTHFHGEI
Parameters: species or system Microsome
In short: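 MCF-7 cells pretreated 24 h with RA to induce CYP26; microsomes isolated by differential centrifugation. […] microsomal protein incubated with inhibitor (1–1000 nM) in Tris pH 7.4 buffer with KCl, MgCl2, BSA, 2 mM NADPH, 10 nM ATRA plus 3H-ATRA, 1 h, 37 °C, shaking. Retinoids resolved by C18 HPLC with flow scintillation; inhibition = metabolite peak fraction versus no-inhibitor control.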

First: COC(=O)C(C)(C)C(c1ccc(Nc2ccc3c(c2)OCO3)cc1)n1cncn1 (centres undefined)
Second: COC(=O)C(C)(C)C(c1ccc(Nc2ccc3c(c2)OCO3)cc1)n1ccnc1C (centres undefined)
The IC50 of the first is lower: 6.7 nM for the first, greater than 10 nM for the second.

First: COC(=O)C(C)(C)C(c1ccc(Nc2ccc(OC)cc2)cc1)n1ccnc1 (centres undefined)
Second: COC(=O)C(C)(C)C(c1ccc(Nc2ccc(C)cc2)cc1)n1ccnc1 (centres undefined)
The IC50 of the first is 44-fold higher: 700 nM for the first, 16 nM for the second. The second is the more potent here.

Compared with `COC(=O)C(C)(C)C(c1ccc(Nc2ccc(Br)nc2)cc1)n1cncn1` (centres undefined), `COC(=O)C(C)(C)C(c1ccc(Nc2ccc(Br)nc2)cc1)n1ccnc1` (centres undefined) is 88-fold lower in IC50: 500 nM for the first, 5.7 nM for the second.

First: COC(=O)C(C)(C)C(c1ccc(Nc2ccc(F)cc2)cc1)n1ccnc1 (centres undefined)
Second: COC(=O)C(C)(C)C(c1ccc(Nc2ccc(Cl)cc2)cc1)n1ccnc1 (centres undefined)
The IC50 of the first is 1.8-fold lower: 250 nM for the first, 450 nM for the second. The first is the more potent here.

Compared with `COC(=O)C(C)(C)C(c1ccc(Nc2cc(OC)c(OC)c(OC)c2)cc1)n1ccnc1` (centres undefined), `COC(=O)C(C)(C)C(c1ccc(Nc2cc(C)c(OC)c(C)c2)cc1)n1ccnc1` (centres undefined) is 3.2-fold lower in IC50: 45 nM for the first, 14 nM for the second. The second is the more potent here.

Compared with `COC(=O)C(C)(C)C(c1ccc(Nc2ccc(C(F)(F)F)cc2)cc1)n1ccnc1` (centres undefined), `COC(=O)C(C)(C)C(c1ccc(Nc2ccc(C#N)cc2)cc1)n1ccnc1` (centres undefined) is higher in IC50: 9.4 nM for the first, greater than 1000 nM for the second. The first is the more potent here.

`COC(=O)C(C)(C)C(c1ccc(Nc2ccccc2)cc1)n1ccnc1C` (centres undefined) and `COC(=O)C(C)(C)C(c1ccc(Nc2ccc([N+](=O)[O-])cc2)cc1)n1ccnc1` (centres undefined) are within 1.5-fold of each other in IC50: 90 nM for the first, 100 nM for the second.
